Compound activity: PubChem BioAssay, several laboratories
MEKK2mut PB1 HTS: signal of MEK5 binding to mutant human MEKK2 PB1 domain. percent response, % at 10 µM. 0.35% of 290,000 active. bead flow cytometry, Alexa488-MEK5 binding to MEKK2 mutant. AID 1530; in the data active = percent response above about 24%, passing the limit was not always enough
MEKK3 PB1 HTS: raises or lowers MEK5 binding to the human MEKK3 PB1 domain; Q99759; 1.4% of 290,000 active; bead-based flow cytometry, Alexa488-MEK5 binding to MEKK3; actives lie on both sides; 0 = blocked by unlabeled MEK5, 100 = vehicle; binding response (% of control), % at 10 µM;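 active = binding response more than 3 SD above or below the average of its plate-row segment, actives on both sides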;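 also: Alexa488 bead fluorescence after subtracting the streptavidin-only scavenger bead signal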
Target sequence (Q99759 whole entry, looked up, the tested form may be a part): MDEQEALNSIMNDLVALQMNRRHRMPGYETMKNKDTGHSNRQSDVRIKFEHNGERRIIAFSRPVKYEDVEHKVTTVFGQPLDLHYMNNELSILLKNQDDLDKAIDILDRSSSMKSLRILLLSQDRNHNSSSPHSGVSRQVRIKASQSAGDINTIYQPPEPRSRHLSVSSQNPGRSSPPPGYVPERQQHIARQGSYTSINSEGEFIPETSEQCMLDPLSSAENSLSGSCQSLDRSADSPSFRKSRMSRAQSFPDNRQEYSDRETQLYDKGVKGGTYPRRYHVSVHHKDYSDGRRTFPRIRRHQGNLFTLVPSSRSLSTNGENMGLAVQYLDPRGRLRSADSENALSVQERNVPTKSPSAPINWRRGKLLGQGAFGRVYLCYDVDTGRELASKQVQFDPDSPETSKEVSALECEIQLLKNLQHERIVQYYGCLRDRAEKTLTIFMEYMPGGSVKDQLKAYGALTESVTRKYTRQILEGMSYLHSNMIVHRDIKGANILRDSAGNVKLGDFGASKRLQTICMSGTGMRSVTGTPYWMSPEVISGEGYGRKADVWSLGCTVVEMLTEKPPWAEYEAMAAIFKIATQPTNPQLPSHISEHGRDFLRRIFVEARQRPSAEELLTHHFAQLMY
UBC13 inh: human UBC13 polyubiquitination inhibition; UBC13 polyubiquitin chain formation, TR-FRET; 0.47% of 330,000 active; inhibition, % at 20 µM; P61088; AID 485273; in the data active = inhibition above about 45%, passing the limit was not always enough
Apaf-1 inh: blocks human Apaf-1 apoptosome activity | reconstituted apoptosome caspase-3 activity, DEVD-Rh110 fluorescence | inhibition, % at 20 µM | 0.71% of 330,000 active; active = inhibition of at least 40% at 20 µM
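Assay system – apoptosome proteins · Medium – Hepes buffer, pH 7.5 · Also added – cytochrome c with DEVD-Rh110 · Timing – 30 min compound preincubation, 50 min activation, room temperature · Detection – Rh110 fluorescence, excitation 480 nm, emission 540 nm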
MEKK2wt PB1 HTS: raises or lowers MEK5 binding to wildtype human MEKK2 PB1 domain; Q9Y2U5; bead flow cytometry, Alexa488-MEK5 binding to MEKK2 WT; actives lie on both sides; binding response (% of control), % at 10 µM; 1.1% of 290,000 active; in the data active = binding response below about 67% or above about 130%
UCH37 inh: blocks the human deubiquitinase UCH37; Q9Y5K5; purified proteasome/UCH37, Ub-AMC cleavage fluorescence; inhibition, % (no concentration beside the values); 0.33% of 330,000 active; AID 588478;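 active = mean inhibition over replicate wells above about 20%, limit read from the data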
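Reagent: Ub-AMC substrate; assay system: Proteasome-associated human UCH37 deubiquitinase; controls: no-proteasome and no-compound wells; read-out: % inhibition of Ub-AMC cleavage fluorescence; timing: 30 min preincubation with enzyme, 25 min cleavage at room temperature; signal: AMC fluorescence from Ub-AMC cleavage, excitation 355 nm, emission 460 nm; buffer or medium: Tris-HCl pH 7.4 plus ovalbumin, ATP-MgCl2, DTT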
Hits are given with their value; . = inactive; / = not tested or not shown. Shown are actives, neighbours in structure and some others; about 3% of the full set was active somewhere.

SMILES | MEKK2mut PB1 HTS | MEKK3 PB1 HTS | UBC13 inh | Apaf-1 inh | MEKK2wt PB1 HTS | UCH37 inh
Cc1ccc(NC(=O)COC(=O)c2ccccc2-c2nc3ccccc3s2)c(C)c1 | . | . | . | . | . | .
COC(=O)/C=C1/S/C(=N/NC(=O)c2ccc(OC)cc2)NC1=O | . | . | . | . | . | 25
Cc1cccc(OCC(=O)Nc2ccc(S(=O)(=O)Nc3ccccn3)cc2)c1 | . | . | . | . | . | .
CSCCC1NC(=O)N(CC(=O)N2CCc3ccccc3C2)C1=O (centres undefined) | / | / | . | . | / | .
Brc1ccccc1-n1nnc(-c2nccs2)n1 | . | . | . | . | . | 25
COc1cc(OC)cc(C(=O)Nc2nc(-c3ccccc3)c(-c3ccccc3)o2)c1 | . | 154 | . | . | . | .
CCc1cc(=O)n2c([nH]c3ccccc32)c1C#N | . | . | . | . | 0.0 | .
CN(C(=O)Nc1ccccc1)C1CCS(=O)(=O)C1 (centres undefined) | . | . | . | . | . | .
Cc1ccc(N2CCN(C(=O)CNS(=O)(=O)c3ccc(Br)s3)CC2C)cc1 (centres undefined) | / | / | . | . | / | .
O=C1c2c(O)ccc(O)c2C(=O)c2c(NCCNCCO)ccc(NCCNCCO)c21 | / | / | . | 78 | / | .
O=C(COC(=O)CCc1c[nH]c2ccccc12)NC(c1ccccc1)c1ccccc1 | . | 136 | . | . | . | .
CN1C(=O)/C(=C\c2ccccc2F)Sc2ccc(C(=O)NC3CCN(Cc4ccccc4)CC3)cc21 | . | . | . | . | 168 | /
NC(=S)N=Nc1c(O)[nH]c2ccc(F)cc12 | . | . | 50 | . | . | .
OC12CCCCC1C(c1ccc3c(c1)OCO3)N(Cc1ccc(F)cc1)CC2 (centres undefined) | . | . | . | . | . | 29
O=C(NCc1ccccc1)C1(CC2CC(c3ccccc3)=NO2)CCNCC1 (centres undefined) | / | / | . | 47 | / | .
COc1ccc(NC(=O)/C(C#N)=C/c2c(C)nn(-c3ccc(F)cc3)c2Cl)cc1OC | . | . | . | . | . | .
CN(C)CCCN(C(=O)c1cc(-c2cccs2)nc2ccccc12)c1nc2ccc(F)cc2s1 | 54 | . | . | . | 203 | .
Cc1cccc(N(CC(=O)NC(C)(C)C)C(=O)CCC(=O)Nc2nccs2)c1 | . | . | . | . | . | .
O=C(c1ccc(S(=O)(=O)N2CCCCCC2)cc1)N1CCC(CN2C(=O)c3cccc4cccc(c34)C2=O)CC1 | . | . | 46 | . | . | .
CC(=O)N1CCc2cc(S(=O)(=O)NCCC(=O)N3CCc4ccccc4C3)ccc21 | . | . | . | . | . | .
O=C(Cc1cc(=O)[nH][nH]1)N/N=C/c1ccccc1Cl | . | . | . | 77 | . | /
CCN(CC)CCCn1c(=S)[nH]c2ccccc2c1=O | . | . | . | . | . | .
CC(CC(=O)NCc1ccco1)=NNC(=O)Cc1ccc(Cl)cc1 | / | / | / | / | / | 32
CCc1cc(C(=O)c2ccc(C)cc2)c(NC(=O)CCl)s1 | . | . | . | . | . | .
CCN1CCCC1CNC(=O)c1ccc2c(c1)NC(=O)/C(=C\c1ccc(C)cc1)S2 (centres undefined) | 43 | . | . | . | 194 | .
SMILES | MEKK2mut PB1 HTS | MEKK3 PB1 HTS | UBC13 inh | Apaf-1 inh | MEKK2wt PB1 HTS | UCH37 inh
COc1cc(NCCCCCCCN)c2ncccc2c1 | . | . | . | 95 | . | .
Cc1cc(C)c2sc(N(CCCN(C)C)C(=O)c3ccc(S(=O)(=O)N4CCCc5ccccc54)cc3)nc2c1 | / | / | 62 | . | / | /
C#CCOCCOCCOCCNc1nc(N2CCN(C(=O)CCCCCCCCCCNC(=O)[C@H]([C@@H](C)CC)n3cc(CCCCCN)nn3)CC2)nc(N2CCN(C(=O)CCCCCCCCCCNC(=O)[C@@H]([C@H](C)O)n3cc(C)nn3)CC2)n1 | / | / | 118 | 50 | / | .
O=C(Cn1c(=O)c2cccn2c2ccc(F)cc21)NCCCN1CCN(c2ccccc2F)CC1 | 27 | . | . | . | 156 | .
Cc1ccc(C2C3=C(CC(C)(C)CC3=O)NC3=C2C(=O)c2ccccc23)cc1 (centres undefined) | . | . | . | . | . | .
Cc1ccc(C(=O)c2c3ccc(N)cc3nn2CCC(N)=O)cc1 | . | . | . | 82 | . | .
CCN1CCN(C2=CC3=CC(=C(C#N)C#N)CCC3CC2)CC1 (centres undefined) | . | . | / | / | . | 32
Cc1cc(C)nc(SCCCNCc2ccccc2)n1 | . | . | . | . | . | .
